Reference: ChEMBL document CHEMBL1133692, “Modeling of the inhibition of retroviral integrases by styrylquinoline derivatives” (J Med Chem, 2000)

Columns and labels:
Gag-Pol polyprotein = Gag-Pol polyprotein (Rous sarcoma virus (strain Prague C) (RSV-PrC), UniProt P03354); experiment: Inhibition of rous sarcoma virus (RSV) Integrase.
How it was run: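 His-tagged RSV integrase catalytic core expressed in E. coli BL21(DE3) (IPTG 1 mM, 3 h, 37 °C) and purified on Ni-NTA. Disintegration assay used 0.5 pmol 5′-32P-labeled annealed DRSV oligonucleotide with 2 pmol core in Tris buffer pH 7.2 for 1 h at 37 °C. Products were resolved on a 15% denaturing polyacrylamide gel and quantified by phosphorimager. IC50 is the concentration halving activity.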

[1] = target: Human immunodeficiency virus type 1 integrase (Human immunodeficiency virus 1, UniProt Q7ZJM1); experiment: Inhibition of human immunodeficiency virus-1 (HIV-1) integrase.
How it was run: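 Disintegration assay with His-tagged HIV-1 integrase catalytic core, expressed in E. coli BL21(DE3) and Ni-NTA purified. Substrate was 0.5 pmol of 5′-32P-labelled, self-annealed DHIV oligonucleotide, reacted with 2 pmol core in Tris buffer pH 7.2 for 1 h at 37 °C. Products were resolved on 15% denaturing polyacrylamide gel and quantified by phosphorimaging. IC50 is the drug concentration halving enzyme activity.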

Chain of Gag-Pol polyprotein (P03354 1281-1567 limits assumed): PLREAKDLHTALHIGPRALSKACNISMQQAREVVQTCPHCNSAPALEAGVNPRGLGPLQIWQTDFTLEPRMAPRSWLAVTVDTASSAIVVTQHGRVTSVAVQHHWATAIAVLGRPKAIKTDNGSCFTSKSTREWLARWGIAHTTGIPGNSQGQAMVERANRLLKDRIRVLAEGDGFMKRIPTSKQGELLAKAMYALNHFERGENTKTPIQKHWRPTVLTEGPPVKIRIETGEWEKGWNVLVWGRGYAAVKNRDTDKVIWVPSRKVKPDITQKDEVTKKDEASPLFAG
Chain of Human immunodeficiency virus type 1 integrase (Q7ZJM1 whole entry): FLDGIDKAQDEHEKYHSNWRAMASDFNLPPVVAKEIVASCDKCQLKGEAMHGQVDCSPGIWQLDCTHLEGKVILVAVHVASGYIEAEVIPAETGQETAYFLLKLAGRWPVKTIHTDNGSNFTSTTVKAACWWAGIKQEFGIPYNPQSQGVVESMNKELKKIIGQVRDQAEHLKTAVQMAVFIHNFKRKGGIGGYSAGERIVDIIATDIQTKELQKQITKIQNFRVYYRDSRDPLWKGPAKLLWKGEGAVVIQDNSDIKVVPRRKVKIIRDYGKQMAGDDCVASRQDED

Row | SMILES | IC50 (Gag-Pol polyprotein) [µM] | IC50 [1] [µM]
1 | O=C(O)c1ccc2ccc(/C=C/c3ccc(O)cc3O)nc2c1O | 38.3 | 2.5
2 | O=C(O)c1ccc2ccc(/C=C/c3cc(O)c(O)c(O)c3)nc2c1O | 2.1 | –
3 | Cc1ccc2cccc(OC(=O)/C=C/c3ccc(O)c(O)c3)c2n1 | > 100 | –
4 | O=C(O)c1ccc2ccc(/C=C/c3ccc(O)c(O)c3)nc2c1O | 2.3 | –
5 | N#Cc1ccc2ccc(/C=C/c3ccc(O)c(O)c3)nc2c1O | 38 | –
6 | O=C(O)c1cc(/C=C/c2ccc3ccc(C(=O)O)c(O)c3n2)ccc1O | 7.4 | –
7 | O=[N+]([O-])c1cccc2ccc(/C=C/c3ccc(O)c(O)c3)nc12 | > 100 | –
8 | O=C(O)c1ccc2ccc(/C=C/c3ccc(O)cc3)nc2c1O | 20.9 | –

Second part, led by results:

Row | IC50 (Gag-Pol polyprotein) [µM] | SMILES | IC50 [1] [µM]
9 | > 100 | Nc1cccc2ccc(/C=C/c3ccc(O)c(O)c3)nc12 | –
10 | > 100 | CC(=O)Oc1cccc2ccc(/C=C/c3ccccc3)nc12 | –
11 | > 100 | CC(=O)Oc1ccc(/C=C/c2ccc3cccc(OC(C)=O)c3n2)cc1OC(C)=O | –
12 | 10.3 | O=C(O)c1ccc2ccc(/C=C/c3ccccc3)nc2c1O | –
13 | > 100 | Oc1cccc2ccc(/C=C/c3ccccc3)nc12 | –
14 | 65.1 | Oc1ccc(/C=C/c2ccc3cccc(O)c3n2)cc1O | –
